MIC data for seven compounds are collected here from ChEMBL document CHEMBL1128718, “2-Substituted penems with amino acid-related side chains: synthesis and antibacterial activity of a new series of beta-lactam antibiotics” (1995).

SMILES strings stand for the structures. Converted amounts (≈) assume the structure as drawn. A value given as a limit tells only on which side of the number the result lay.

What all share (type): functional
In assay [1] the test system is Pseudomonas aeruginosa. Kind of assay: In Vitro antibacterial activity against (Pa) Pseudomonas aeruginosa ATCC 27853. The method, boiled down: (§1)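 Panel of standard ATCC strains plus modified strains: methicillin-resistant, hyperpermeable, β-lactamase-producing (TEM1, TEM2, SHV) and β-lactamase-lacking. MIC determined in Mueller Hinton 2 medium, inoculum 10⁴ cells/mL, incubated 24 h at 37 °C.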

Assay [2] has as its system Escherichia coli. As to the kind of experiment: In Vitro antibacterial activity against (Ec) Escherichia coli ATCC 25922. The method, boiled down:
as §1

In assay [3] the test system is Staphylococcus aureus. As to the kind of experiment: In vitro antibacterial activity against Sa MR(I) heterogeneous methicillin resistant Staphylococcus aureus. The procedure, abridged: (§2)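 MIC was determined in Mueller Hinton 2 medium with an inoculum of 10⁴ cells/mL and incubation for 24 h at 37 °C. Strains: Sa(I) is S. aureus ATCC 29213; Sa MR(I) is a heterogeneous methicillin-resistant S. aureus; Sa MR(II) is a homogeneous methicillin-resistant S. aureus.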

Assay [4] has as its system Escherichia coli. As to the kind of experiment: In Vitro antibacterial activity against (Ec TEM2) Escherichia coli […] strain. The procedure, abridged: as §1
For assay [5], the system named is Escherichia coli. As to the kind of experiment: In Vitro antibacterial activity against (Ec SHV) Escherichia coli […] strain. The method, boiled down:
as §1

The test system of assay [6] is Pseudomonas aeruginosa. As to the kind of experiment: In Vitro antibacterial activity against (Pa) hyperpermeable Pseudomonas aeruginosa […] strain. The method, boiled down: as §1
The test system of assay [7] is Staphylococcus aureus. Kind of assay: In vitro antibacterial activity against Sa(II) Staphylococcus aureus ATCC 25923. The method, boiled down: as §1
For assay [8], the system named is Staphylococcus aureus. As to the kind of experiment: In vitro antibacterial activity against Sa(I) Staphylococcus aureus ATCC 29213. The method, boiled down:
as §2

For assay [9], the system named is Staphylococcus aureus. As to the kind of experiment: In vitro antibacterial activity against Sa MR(II) homogeneous methicillin resistant Staphylococcus aureus. The method, boiled down:
as §2

Assay [10] deals with Escherichia coli. As to the kind of experiment: In Vitro antibacterial activity against (Ec L) Escherichia coli […] strain. The procedure, abridged:
as §1

Assay [11] concerns Enterococcus faecalis. Kind of assay: In Vitro antibacterial activity against (Ef) Enterococcus faecalis ATCC 29212. The procedure, abridged:
as §1

The test system of assay [12] is Escherichia coli. Kind of assay: In Vitro antibacterial activity against (Ec TEM1) Escherichia coli […] strain. The method, boiled down: as §1
The subject of assay [13] is Pseudomonas aeruginosa. Kind of assay: In Vitro antibacterial activity against (Pa G242) hyperpermeable Pseudomonas aeruginosa strain. The method, boiled down: as §1
The subject of assay [14] is Escherichia coli. As to the kind of experiment: In Vitro antibacterial activity against (Ec DC2) hyperpermeable Escherichia coli strain. The method, boiled down: as §1

In the case of `C[C@@H](O)[C@H]1C(=O)N2C(C(=O)O)=C(CN(C)C(CO)C(N)=O)S[C@H]12` (some centres undefined), the MIC in assay [1] is greater than 64 µg/mL; in assay [2] it was 0.12 µg/mL (≈ 0.347 µM); in assay [3], 0.25 µg/mL (≈ 0.724 µM); in assay [4], 1 µg/mL (≈ 2.9 µM); in [5], 2 µg/mL (≈ 5.79 µM); in [6], 8 µg/mL (≈ 23.2 µM). Also, the minimum inhibitory concentration (MIC) in assay [7] was determined as 0.06 µg/mL (≈ 0.174 µM); in assay [8] it was 0.12 µg/mL (≈ 0.347 µM); in assay [9] it was 8 µg/mL (≈ 23.2 µM); in [10] it was 0.5 µg/mL (≈ 1.45 µM); in [11], 4 µg/mL (≈ 11.6 µM); in [12], 1 µg/mL (≈ 2.9 µM). Also, the minimum inhibitory concentration (MIC) in [13] and in assay [14] was 1 µg/mL (≈ 2.9 µM) throughout.
On to `C[C@@H](O)[C@H]1C(=O)N2C(C(=O)O)=C(CN3CC3C(N)=O)S[C@H]12` (some centres undefined), for which the MIC in assay [1] is greater than 64 µg/mL; in assay [2], 2 µg/mL (≈ 6.38 µM); in assay [3], 0.25 µg/mL (≈ 0.798 µM); in assay [4] it was 2 µg/mL (≈ 6.38 µM); in [5], 4 µg/mL (≈ 12.8 µM); in [6] it was 1 µg/mL (≈ 3.19 µM). The MIC is 0.25 µg/mL (≈ 0.798 µM) in assay [7]; 0.5 µg/mL (≈ 1.6 µM) in assay [8]; 8 µg/mL (≈ 25.5 µM) in assay [9]; 4 µg/mL (≈ 12.8 µM) in assay [10]; 16 µg/mL (≈ 51.1 µM) in assay [11]; 2 µg/mL (≈ 6.38 µM) in assay [12]. Moreover, the values for the MIC in assay [13] and in assay [14] were 2 µg/mL (≈ 6.38 µM) and 4 µg/mL (≈ 12.8 µM), respectively.
With `C[C@@H](O)[C@H]1C(=O)N2C(C(=O)O)=C(CN(C)CCC(N)=O)S[C@H]12`, the MIC in [1] is greater than 64 µg/mL; in assay [2] it was 0.5 µg/mL (≈ 1.52 µM); in assay [3] it was 0.12 µg/mL (≈ 0.364 µM); in [4], 1 µg/mL (≈ 3.04 µM); in [5], 1 µg/mL (≈ 3.04 µM); in [6], 2 µg/mL (≈ 6.07 µM). The MIC is 0.06 µg/mL (≈ 0.182 µM) in [7]; 0.12 µg/mL (≈ 0.364 µM) in assay [8]; 2 µg/mL (≈ 6.07 µM) in assay [9]; 1 µg/mL (≈ 3.04 µM) in assay [10]; 16 µg/mL (≈ 48.6 µM) in assay [11]; 1 µg/mL (≈ 3.04 µM) in assay [12]. In addition, the minimal inhibitory concentration (MIC) in assay [13] stood at 1 µg/mL (≈ 3.04 µM); in assay [14], 2 µg/mL (≈ 6.07 µM).
`C[C@@H](O)[C@H]1C(=O)N2C(C(=O)O)=C(CN(C)C(Cc3ccccc3)C(N)=O)S[C@H]12` (some centres undefined): the MIC was greater than 64 µg/mL in assay [1]; 16 µg/mL (≈ 39.5 µM) in [2]; 0.12 µg/mL (≈ 0.296 µM) in assay [3]; greater than 64 µg/mL in assay [4]; greater than 64 µg/mL in assay [6]; 0.015 µg/mL (≈ 0.037 µM) in [7]. The MIC in assay [8] was 0.12 µg/mL (≈ 0.296 µM); in [9], 2 µg/mL (≈ 4.93 µM); in assay [10], greater than 64 µg/mL; in [11], 4 µg/mL (≈ 9.86 µM); in [12], 32 µg/mL (≈ 78.9 µM); in assay [14], 1 µg/mL (≈ 2.47 µM).
As for `C[C@@H](O)[C@H]1C(=O)N2C(C(=O)O)=C(CN(C)CC(=O)N(C)C)S[C@H]12`, the MIC in assay [1] is greater than 64 µg/mL; in [2], 0.5 µg/mL (≈ 1.46 µM); in assay [4], 1 µg/mL (≈ 2.91 µM); in [5] it was 1 µg/mL (≈ 2.91 µM); in assay [6], 4 µg/mL (≈ 11.6 µM); in assay [7], 0.12 µg/mL (≈ 0.349 µM). Moreover, the MIC in assay [8] worked out at 0.25 µg/mL (≈ 0.728 µM); in [9], 4 µg/mL (≈ 11.6 µM); in assay [10], 0.5 µg/mL (≈ 1.46 µM); in assay [12], 1 µg/mL (≈ 2.91 µM); in assay [13], 0.5 µg/mL (≈ 1.46 µM); in assay [14] it was 1 µg/mL (≈ 2.91 µM).
For the compound `C[C@@H](O)[C@H]1C(=O)N2C(C(=O)O)=C(CN3CCC(C(N)=O)CC3)S[C@H]12`, the MIC is greater than 64 µg/mL in assay [1]; 2 µg/mL (≈ 5.63 µM) in assay [2]; 0.12 µg/mL (≈ 0.338 µM) in assay [3]; 2 µg/mL (≈ 5.63 µM) in assay [4]; 2 µg/mL (≈ 5.63 µM) in [5]; 1 µg/mL (≈ 2.81 µM) in assay [6]. The minimal inhibitory concentration (MIC) in [7] stood at 0.015 µg/mL (≈ 0.0422 µM); in [8] it was 0.06 µg/mL (≈ 0.169 µM); in assay [9], 2 µg/mL (≈ 5.63 µM); in [10], 2 µg/mL (≈ 5.63 µM); in assay [11], 16 µg/mL (≈ 45 µM); in assay [12] it was 2 µg/mL (≈ 5.63 µM). Besides, the MIC in [13] and in assay [14] was 2 µg/mL (≈ 5.63 µM) throughout.
On to `C[C@@H](O)[C@H]1C(=O)N2C(C(=O)O)=C(CN3C[C@H](O)C[C@@H]3C(N)=O)S[C@H]12`, for which the MIC in assay [1] is greater than 64 µg/mL; in assay [2] it was 2 µg/mL (≈ 5.6 µM); in assay [3] it was 0.25 µg/mL (≈ 0.7 µM); in [4], 2 µg/mL (≈ 5.6 µM); in assay [5], 2 µg/mL (≈ 5.6 µM); in assay [6], 0.5 µg/mL (≈ 1.4 µM). Further, the MIC in assay [7] is 0.25 µg/mL (≈ 0.7 µM); in assay [8] it was 0.25 µg/mL (≈ 0.7 µM); in [9] it was 8 µg/mL (≈ 22.4 µM); in assay [10], 2 µg/mL (≈ 5.6 µM); in assay [11], 32 µg/mL (≈ 89.5 µM); in assay [12], 2 µg/mL (≈ 5.6 µM). In addition, the MIC in assay [13] and in assay [14] was 2 µg/mL (≈ 5.6 µM) each time.
